# Reference: ChEMBL document CHEMBL1136118, “N- and C-terminal modifications of negamycin” (Bioorg Med Chem Lett, 2003)
# Tests used:
# Assay type in all cases: functional
# Enterobacter cloacae = test: In vitro antibacterial activity against Enterobacter cloacae ATCC 35030
# Method in brief: (§1)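 Broth microdilution MIC in Mueller–Hinton broth supplemented with 50% human serum; inoculum 5 × 10⁵ cfu/mL. MG1655 tolC is an efflux pump mutant.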
# Escherichia coli [1] = test: In vitro antibacterial activity against Escherichia coli MG1655 tolC; method in brief: as §1
# Escherichia coli [2] = test: Inhibitory activity against protein synthesis of Escherichia coli S30 by cell-free transcription/translation coupled assay
# Method in brief: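 Coupled transcription/translation in E. coli S30 extract with pGEMbgal DNA template; compounds preincubated with reaction mixture 10 min before template addition; after 1 h incubation ONPG added and β-galactosidase activity read at 420 nm.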
# Escherichia coli [3] = test: In vitro antibacterial activity against Escherichia coli ATCC 25922; method in brief: as §1
# Escherichia coli [4] = test: In vitro antibacterial activity against Escherichia coli MG1655; method in brief: as §1
# Klebsiella pneumoniae = test: In vitro antibacterial activity against Klebsiella pneumoniae […]; method in brief: as §1
# Pseudomonas aeruginosa = test: In vitro antibacterial activity against Pseudomonas aeruginosa PA013; method in brief: as §1
# Staphylococcus aureus = test: In vitro antibacterial activity against Staphylococcus aureus ATCC 25293; method in brief: as §1
# Streptococcus pneumoniae = test: In vitro antibacterial activity against Streptococcus pneumoniae VSPN1005; method in brief: as §1
# Mus musculus = test: In vivo efficacy in Escherichia coli murine septicemia model
# Method in brief: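 Mice infected ip with approximately 1 × 10⁵ cfu E. coli ATCC25922; compound given iv at 1 and 5 h post-infection; survival followed for 7 days; ED₅₀ calculated by non-linear regression.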
MIC (Enterobacter cloacae) [µg/mL],MIC (Escherichia coli [1]) [µg/mL],IC50 (Escherichia coli [2]) [µM],MIC (Escherichia coli [3]) [µg/mL],MIC (Escherichia coli [4]) [µg/mL],MIC (Klebsiella pneumoniae) [µg/mL],MIC (Pseudomonas aeruginosa) [µg/mL],MIC (Staphylococcus aureus) [µg/mL],MIC (Streptococcus pneumoniae) [µg/mL],Structure (SMILES),ED50 (Mus musculus) [mg/kg]
> 256,> 256,> 80,> 256,> 256,> 256,> 256,> 256,> 256,CN(CP(=O)(O)O)NC(=O)C[C@H](N)C[C@@H](O)CN,
> 256,> 256,20.3,> 256,> 256,> 256,> 256,> 256,> 256,CCCNC[C@H](O)C[C@@H](N)CC(=O)NN(C)CC(=O)O,
> 256,> 256,> 80,> 256,> 256,> 256,> 256,> 256,> 256,CN(CP(C)(=O)O)NC(=O)C[C@H](N)C[C@@H](O)CN,
16,8,3.5,16,16,32,64,256,,CC(C)C[C@H](N)C(=O)NC[C@H](O)C[C@@H](N)CC(=O)NN(C)CC(=O)O,
> 256,128,> 80,> 256,> 256,> 256,> 256,> 256,,CN(CC(=O)O)NC(=O)C[C@H](N)C[C@@H](O)CN=C(N)N,
> 256,> 256,> 80,> 256,> 256,> 256,> 256,> 256,> 256,CN(CC(=O)O)NC(=O)C[C@H](N)CC(O)CN1CCOCC1 (some centres undefined),
16,4,4.5,16,8,8,128,> 256,,CCNC[C@H](O)C[C@@H](N)CC(=O)NN(C)CC(=O)O,
> 256,> 256,> 80,> 256,> 256,> 256,> 256,> 256,> 256,NC[C@H](O)C[C@@H](N)CC(=O)NOCC(=O)O,
> 256,> 256,> 80,> 256,> 256,> 256,> 256,> 256,> 256,CN(CC(=O)O)NC(=O)C[C@H](N)CC(O)CN1CCNCC1 (some centres undefined),
> 256,> 256,> 80,> 256,> 256,> 256,> 256,> 256,> 256,CN(Cc1nn[nH]n1)NC(=O)C[C@H](N)C[C@@H](O)CN,
> 256,> 256,> 80,> 256,> 256,> 256,> 256,> 256,> 256,NC[C@H](O)C[C@@H](N)CC(=O)NN1CCC[C@H]1C(=O)O,
> 256,> 256,> 80,> 256,> 256,> 256,> 256,> 256,> 256,CC(ONC(=O)C[C@H](N)C[C@@H](O)CN)C(=O)O (some centres undefined),
> 256,> 256,> 80,> 256,> 256,> 256,> 256,> 256,> 256,CN(CC(=O)O)NC(=O)C[C@H](N)C[C@H](O)CCN,
64,16,0.8,64,32,32,> 128,> 128,128,CN(CC(=O)O)NC(=O)C[C@H](N)C[C@@H](O)CNCc1ccccc1,
128,32,23.4,128,128,64,> 512,512,,CN(CC(=O)O)NC(=O)C[C@H](N)C[C@H](O)CN,
> 256,> 256,> 80,> 256,> 256,> 256,> 256,> 256,> 256,CN(CC(=O)O)NC(=O)C[C@H](N)CC(O)CN1CC[C@H](N)C1 (some centres undefined),
> 256,> 256,> 80,> 256,> 256,> 256,> 256,> 256,,CN(CC(=O)O)NC(=O)C[C@H](N)C[C@@H](O)CNC(N)=O,
> 256,> 256,> 80,> 256,> 256,> 256,> 256,> 256,> 256,CN(CC(=O)O)NC(=O)C[C@H](N)C[C@@H](O)CCN,
16,4,2.3,16,8,4,128,128,256,CNC[C@H](O)C[C@@H](N)CC(=O)NN(C)CC(=O)O,16.3
> 256,> 256,> 80,> 256,> 256,> 256,> 256,> 256,> 256,NC[C@H](O)C[C@@H](N)CC(=O)NN1CCC[C@@H]1C(=O)O,
> 256,> 256,> 80,> 256,> 256,> 256,> 256,> 256,> 256,CN(CC(=O)O)NC(=O)C[C@H](N)CC(O)CN1CC[C@@H](N)C1 (some centres undefined),
> 256,> 256,> 80,> 256,> 256,> 256,> 256,> 256,> 256,CC(C)CCCNC[C@H](O)C[C@@H](N)CC(=O)NN(C)CC(=O)O,
8,2,1,4,4,2,32,32,32,CN(CC(=O)O)NC(=O)C[C@H](N)C[C@@H](O)CN [NEGAMYCIN],5.1
